According to ChEMBL document CHEMBL4251566 (Eur J Med Chem, 2018):

Tests used:
[1] = target: Tyrosine-protein kinase BTK (Homo sapiens, UniProt Q06187); assay: Inhibition of recombinant full-length N-terminal His-tagged human BTK expressed in baculovirus infected Sf9 insect cells using Poly(4:1 Glu,Tyr) peptide substrate incubated for 60 mins by ADP-Glo luminescence assay
[2] = target: T1, Tyrosine-protein kinase JAK3 (Homo sapiens, UniProt P52333); assay: Inhibition of recombinant N-terminal GST-tagged human JAK3 (781 to end residues) expressed in baculovirus infected Sf9 insect cells using Poly(4:1 Glu,Tyr) peptide substrate incubated for 60 mins by ADP-Glo luminescence assay
T1 sequence (P52333 whole entry): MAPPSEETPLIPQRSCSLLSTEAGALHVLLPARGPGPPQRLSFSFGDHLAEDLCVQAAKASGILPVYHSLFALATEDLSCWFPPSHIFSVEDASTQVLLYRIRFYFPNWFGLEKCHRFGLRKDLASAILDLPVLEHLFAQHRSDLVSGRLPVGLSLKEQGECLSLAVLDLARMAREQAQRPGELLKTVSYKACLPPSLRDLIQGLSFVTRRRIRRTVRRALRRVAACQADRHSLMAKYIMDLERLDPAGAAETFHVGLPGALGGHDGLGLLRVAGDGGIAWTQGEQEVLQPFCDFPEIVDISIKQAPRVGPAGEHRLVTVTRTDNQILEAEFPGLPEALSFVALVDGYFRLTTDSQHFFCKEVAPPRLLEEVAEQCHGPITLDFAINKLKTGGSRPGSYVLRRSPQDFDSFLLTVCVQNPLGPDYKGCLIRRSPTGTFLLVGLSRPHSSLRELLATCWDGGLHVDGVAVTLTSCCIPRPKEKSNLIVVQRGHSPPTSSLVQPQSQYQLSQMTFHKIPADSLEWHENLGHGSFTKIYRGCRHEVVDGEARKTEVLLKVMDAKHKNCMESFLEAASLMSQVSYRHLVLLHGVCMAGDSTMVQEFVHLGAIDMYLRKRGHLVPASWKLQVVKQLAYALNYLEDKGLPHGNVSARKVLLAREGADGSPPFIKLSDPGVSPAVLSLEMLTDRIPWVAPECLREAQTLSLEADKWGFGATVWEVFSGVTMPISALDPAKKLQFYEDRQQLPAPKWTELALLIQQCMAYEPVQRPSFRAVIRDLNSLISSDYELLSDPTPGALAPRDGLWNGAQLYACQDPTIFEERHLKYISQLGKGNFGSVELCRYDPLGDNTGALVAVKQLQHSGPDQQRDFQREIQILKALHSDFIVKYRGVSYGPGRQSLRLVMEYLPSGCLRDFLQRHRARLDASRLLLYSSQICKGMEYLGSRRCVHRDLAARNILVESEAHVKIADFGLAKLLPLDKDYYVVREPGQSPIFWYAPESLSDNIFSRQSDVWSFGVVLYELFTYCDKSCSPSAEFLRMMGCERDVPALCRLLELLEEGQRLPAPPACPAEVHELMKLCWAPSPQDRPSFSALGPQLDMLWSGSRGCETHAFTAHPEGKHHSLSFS
How it was run: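 ADP-Glo luminescent kinase assay. The kinase reaction ran 60 min at room temperature in 1× kinase buffer. ADP-Glo reagent was added to stop the reaction and deplete ATP, followed by 40 min at room temperature. Detection reagent then converted ADP to ATP for a luciferase readout, followed by 30 min at room temperature. Luminescence was integrated over 0.5–1 s, and IC50 came from curve fitting.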

[3] = system: Ramos; assay: Antiproliferative activity against human Ramos cells after 72 hrs by CCK-8 assay
[4] = system: NAMALVA; assay: Antiproliferative activity against human NAMALWA cells after 72 hrs by CCK-8 assay; type: functional, cell-based
How it was run: (§1)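 CCK-8 viability assay. Cells were seeded at 3000/well in RPMI-1640 with 10% FBS at 37 °C, 5% CO2, for 4 h before treatment. Exposure was 72 h at five concentrations (1.25, 5, 10, 20, 40 µM), each in five replicates. Absorbance was read at 450 nm. IC50 came from dose-response curves, as the mean of at least three separate experiments.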

[5] = system: Ramos; assay: Antiproliferative activity against human Ramos cells assessed as inhibition of cell viability at 20 uM after 72 hrs by CCK-8 assay; type: functional; how it was run: as §1
[6] = system: PBMC; assay: Cytotoxicity against human PBMCs assessed as induction of morphological changes at <10 uM after 24 hrs by AO/PI staining-based phase contrast microscopy; type: cell-based
[7] = system: Ramos; assay: Induction of apoptosis in human Ramos cells assessed as early apoptotic cells at 10 uM after 72 hrs by Annexin V-FITC/propidium iodide staining based flow cytometry (reference value: 0.0%); type: functional
[8] = system: Ramos; assay: Induction of apoptosis in human Ramos cells assessed as viable cells at 10 uM after 72 hrs by Annexin V-FITC/propidium iodide staining based flow cytometry (reference value: 98.7%); type: functional; settings: read-out: Activity
[9] = system: Ramos; assay: Induction of apoptosis in human Ramos cells assessed as necrotic cells at 5 uM after 72 hrs by Annexin V-FITC/propidium iodide staining based flow cytometry (reference value: 0.7%); type: functional
[10] = system: Ramos; assay: Induction of apoptosis in human Ramos cells assessed as late apoptotic cells at 5 uM after 72 hrs by Annexin V-FITC/propidium iodide staining based flow cytometry (reference value: 0.5%); type: functional
[11] = system: Ramos; assay: Induction of apoptosis in human Ramos cells assessed as late apoptotic cells at 20 uM after 72 hrs by Annexin V-FITC/propidium iodide staining based flow cytometry (reference value: 0.5%); type: functional
[12] = target: T2, Tyrosine-protein kinase JAK3 (Homo sapiens) (UniProt P52333); assay: Inhibition of JAK3 in human NAMALWA cells assessed as reduction in STAT3 phosphorylation after 48 hrs by immunoblot analysis; type: cell-based
T2 sequence (whole entry): T1 sequence (P52333 whole entry)
How it was run: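 Namalwa cells were treated with 1, 5 or 10 µM for 48 h. Lysates were cleared at 14,000 g for 15 min at 4 °C, and 50 µg of protein was run on 8–12% SDS-PAGE and transferred to PVDF. Membranes were blocked in 5% milk for 2 h and incubated with primary antibody overnight at 4 °C. Detection was by ECL, with band IOD normalized to β-actin.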

[13] = system: Ramos; assay: Antitumor activity against human Ramos cells xenografted in CB17/SCID mouse assessed as tumor growth inhibition at 60 mg/kg, po qd for 14 days; type: functional; settings: 336 h, read-out: TGI
How it was run: (§2)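 Female CB17/SCID mice, 5–6 weeks old and 20–25 g, received 3×10⁶ Ramos cells in 0.1 mL PBS subcutaneously in the right axilla. From day 3 after implantation, dosing was oral at 30 or 60 mg/kg for 14 days; vehicle controls got oral 25% PEG-400. Tumor volume was A×B²/2 from caliper diameters. Tumor weight was taken at sacrifice, and body weight was tracked. n = 5.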

[14] = system: Mus musculus; assay: Toxicity in CB17/SCID mouse xenografted with Ramos cells assessed as change in body weight at 60 mg/kg, po qd for 14 days; type: organism-based; settings: in vivo, 336 h; how it was run: as §2
[15] = system: Ramos; assay: Induction of apoptosis in human Ramos cells assessed as total apoptosis rate at 10 uM after 72 hrs by Annexin V-FITC/propidium iodide staining based flow cytometry relative to control
[16] = system: Ramos; assay: Induction of apoptosis in human Ramos cells assessed as total apoptosis rate at 20 uM after 72 hrs by Annexin V-FITC/propidium iodide staining based flow cytometry relative to control

Tyrosine-protein kinase BTK, sequence (Q06187 whole entry): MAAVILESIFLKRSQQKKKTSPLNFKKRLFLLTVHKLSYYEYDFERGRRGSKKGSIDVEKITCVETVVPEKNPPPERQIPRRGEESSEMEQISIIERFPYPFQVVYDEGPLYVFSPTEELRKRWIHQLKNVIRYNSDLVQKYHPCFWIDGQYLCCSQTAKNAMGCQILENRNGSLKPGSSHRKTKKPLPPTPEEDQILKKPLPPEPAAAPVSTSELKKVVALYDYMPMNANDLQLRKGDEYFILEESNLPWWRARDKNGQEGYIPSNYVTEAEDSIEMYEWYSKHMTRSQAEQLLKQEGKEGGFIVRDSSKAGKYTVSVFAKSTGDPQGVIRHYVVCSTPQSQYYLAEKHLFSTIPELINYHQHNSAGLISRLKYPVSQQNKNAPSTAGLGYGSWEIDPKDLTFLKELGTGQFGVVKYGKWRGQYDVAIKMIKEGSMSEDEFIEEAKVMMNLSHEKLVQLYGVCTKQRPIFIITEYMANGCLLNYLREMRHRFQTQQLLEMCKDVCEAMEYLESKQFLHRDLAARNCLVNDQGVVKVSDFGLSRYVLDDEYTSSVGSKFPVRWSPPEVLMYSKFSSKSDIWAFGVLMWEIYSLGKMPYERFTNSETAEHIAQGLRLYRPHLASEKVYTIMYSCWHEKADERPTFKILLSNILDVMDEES

| IC50 [1] [nM] | IC50 [2] [nM] | IC50 [3] [nM] | inhibition [12] | Compound | IC50 [4] [nM] | inhibition at 20 µM [5] [%] | Activity [6] | Activity [7] [%] | viability at 10 µM [8] [%] | Activity [9] [%] | Activity [10] [%] | Activity [11] [%] | inhibition in vivo at 60 mg/kg [13] [%] | Activity [14] | Activity [15] [%] | Activity [16] [%] |
| --- | --- | --- | --- | --- | --- | --- | --- | --- | --- | --- | --- | --- | --- | --- | --- | --- |
| 0.6 | 0.83 | 4850 | Dose-dependent effect | C=CC(=O)Nc1cccc(Nc2nc(Nc3ccc(OCCCN4CCOCC4)cc3)ncc2Cl)c1 | 8230 | 91 | Non-Toxic | 67.6 | 20.1 | 6.6 | 8.2 | 18.6 | 47.5 | <= 5% | 77.2 | 80.2 |
| 0.8 | 8.34 | 2460 | Dose-dependent effect | C=CC(=O)Nc1cccc(Nc2nc(Nc3ccc(OCC(=O)N4CCOCC4)c(Cl)c3)ncc2Cl)c1 | 6450 | 91 | Non-Toxic | 59 | 29 | 0.9 | 7 | 14.4 | 36.6 | <= 5% | 69.9 | 79.5 |
